Hits are enriched below; roughly 1.7% of the tested compounds scored in any of these assays.
STEP inh – STEP (human) phosphatase inhibition; P54829; recombinant STEP, OMFP fluorogenic substrate, fluorescence; hit rate 0.25% among 360,000; inhibition, % at 20 µM;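 active = inhibition at 20 µM, scaled per plate between control wells, above about 37%, limit read from the data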;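 note: 0% = DMSO with enzyme and substrate and 100% = substrate only without enzyme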
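Measure: Control-normalized % inhibition with plate pattern correction | Test system: STEP phosphatase, cell-free reaction | Medium: pH 6.0 Bis-Tris with DTT and Tween 20 | Technique: Fluorescence, 480/540 nm | Times: Reaction 20 min, ambient temperature | Doses: Single compound dose of 20 µM, 1% DMSO final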
LMPTP block – LMPTP (human) inhibition. AID 651560. recombinant LMPTP-A, OMFP fluorogenic substrate, fluorescence intensity. hit rate 0.22% among 360,000. P24666. inhibition, % at 20 µM;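 active = compounds that cut the enzyme signal by at least half of the control window in the single-dose screen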;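 note: plate controls were DMSO wells with enzyme plus substrate for no effect and substrate without enzyme for full effect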
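Material: LMPTP-A; amount: 0.625 nM enzyme; doses: single 20 µM dose; times: reaction 50 min, room temperature, dark; technique: fluorescence intensity of OMFP turnover product; benchmarks: no-enzyme and uninhibited controls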
DNMT1 block – inhibitors of human DNMT1; P26358; DNMT1 molecular beacon, Hinp1I cleavage, fluorescence; inhibition (reported as % activation of signal), % at 10 µM; hit rate 0.83% among 360,000; AID 588458; in the data active = inhibition above about 50%
Casp6 inh – inhibitors of human caspase-6 | inhibition, % at 12.5 µM | purified caspase-6, Z-VEID-R110 cleavage fluorescence | hit rate 0.53% among 350,000 | P55212;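 active = mean inhibition across replicates at least about 35%, with every replicate also reaching that limit, limit read from the data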;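 note: 0% = median of neutral control wells and 100% = no fluorescence left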
Target sequence (P55212 24-179 limits assumed): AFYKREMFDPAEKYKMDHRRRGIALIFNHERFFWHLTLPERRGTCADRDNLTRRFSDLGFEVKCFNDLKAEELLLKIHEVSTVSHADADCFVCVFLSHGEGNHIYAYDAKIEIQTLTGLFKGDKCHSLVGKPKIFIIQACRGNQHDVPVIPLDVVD
Target sequence (P55212 194-293 limits assumed): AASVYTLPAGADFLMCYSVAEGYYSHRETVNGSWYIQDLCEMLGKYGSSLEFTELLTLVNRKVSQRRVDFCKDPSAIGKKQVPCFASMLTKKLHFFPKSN
Scp-1 inhibitor – Scp-1 (human) phosphatase inhibition; Recombinant Scp1, phosphopeptide, malachite green phosphate absorbance; inhibition, % at 20 µM; AID 493091; hit rate 0.88% among 340,000;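 active = inhibition above about 50% at 20 µM, limit read from the data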;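 note: plate controls were DMSO wells with enzyme for no effect and wells lacking enzyme for full effect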
Target sequence (Q9GZU7 76-261 limits assumed): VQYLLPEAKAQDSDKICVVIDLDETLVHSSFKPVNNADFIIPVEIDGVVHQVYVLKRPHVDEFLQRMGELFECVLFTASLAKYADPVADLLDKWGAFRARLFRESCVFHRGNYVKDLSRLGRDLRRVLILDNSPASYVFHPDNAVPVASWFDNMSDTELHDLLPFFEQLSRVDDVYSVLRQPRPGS
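Incubation: 45 min enzyme reaction at room temperature / System: truncated SCP-1 phosphatase (76-261aa) / Reagent: Phospho 17-mer peptide substrate / Buffer or medium: Acidic Tris acetate buffer with magnesium and detergent / Signal: absorbance at 630 nm / Doses: one concentration, 20 µM, with 1.0% DMSO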
SUMO1 PPI mod – modulators of human SUMO1-mediated protein-protein interactions; SUMO1 binding to a labelled peptide, TR-FRET, 1 h; inhibition, % at 20 µM; hit rate 0.33% among 360,000; in the data active = inhibition above about 37%
Target sequence (P63165 whole entry, looked up): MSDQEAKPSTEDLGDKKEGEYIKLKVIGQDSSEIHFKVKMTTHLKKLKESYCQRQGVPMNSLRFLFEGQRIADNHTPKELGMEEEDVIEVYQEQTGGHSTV
* = called active by the depositor; nt = not tested or not shown.

SMILES	STEP inh	LMPTP block	DNMT1 block	Casp6 inh	Scp-1 inhibitor	SUMO1 PPI mod
CN1c2ccc(-c3ccc(F)cc3)cc2[C@@H]2[C@@H](CCN2C(=O)Cc2ccccn2)[C@H]1CO	nt	nt	nt	-4	nt	nt
Cn1cnnc1SCC(=O)Nc1ccc(OCc2ccccc2)cc1	1	2	-10	-3	-4	67*
CS(=O)(=O)N(CC(=O)NC1CCCC1)c1cccc(F)c1	-1	0	1	nt	0	-1
CN1CCN(C(=O)c2cc(Cl)cc(Cl)c2)CC1	-4	0	1	65*	-2	-1
O=C(CCCCC(=O)NCc1cccs1)NCc1cccs1	0	-2	3	nt	-4	1
CCOC(=O)N1CCN(C(=O)Nc2ccc(Cl)cc2Cl)CC1	-2	0	0	nt	-4	-3
CS/C(=N\S(=O)(=O)c1cccs1)Nc1ccc(F)cc1	0	-1	3	nt	-2	1
CC(=O)Nc1ccccc1C(=O)C(=O)Nc1cccc(C(=O)NC2CC2)c1	1	-3	5	nt	-5	-2
O=C(c1ccc(F)cc1)N1CC(=O)N2[C@H](C1)[C@H](c1ccc(C#CCC3CCCC3)cc1)[C@@H]2CO	nt	nt	nt	1	nt	nt
Cc1onc(NC(=O)NC(=O)c2c(F)cccc2Cl)c1Br	-2	0	-2	76*	-2	2
O=C(O)c1c2c(nc3ccc(Cl)cc13)CCC2	6	0	47	50*	24	4
COCc1cc(=O)oc2cc(NC(=O)c3ccc(C(C)(C)C)cc3)ccc12	-2	-1	11	nt	-15	-11
COc1ccc(CNC(=O)CCCn2c(=S)[nH]c3cc4c(cc3c2=O)OCO4)cc1	8	0	2	2	-5	-29
CCCOC1CCCN(C(=O)CCc2nnc(Cc3cccc(C)c3)o2)C1 (stereo unspecified)	4	0	-1	-1	-4	2
O=C(CNC(=O)c1[nH]cnc1C(=O)NC(c1ccccc1)c1ccccc1)OCc1ccccc1	-3	0	-18	1	-8	0
COC(=O)c1ccc(-c2ccc(C(c3c(C)[nH][nH]c3=O)c3c(C)[nH][nH]c3=O)o2)cc1	1	5	44	40*	31	10
COc1ccc(/C=C2\SC(=O)N(CC(=O)NCCCn3ccnc3)C2=O)cc1	-1	2	1	50*	-5	-38
CC(C)CN1CCC(CN2CCNC(=O)C2=O)CC1	-1	-2	5	36*	-5	-2
O=C(O)CCc1ccc(-c2ccccc2)n1CC(=O)O	0	-1	0	nt	5	2
NC(=O)C1(NC2CCCCC2)CCN(Cc2ccccc2)CC1	-2	-3	4	-1	-10	-4
COc1ccc(-c2nn(-c3ccccc3)cc2C(=O)Nc2cccc(C(=O)O)c2)cc1[N+](=O)[O-]	-1	0	-4	67*	-9	-1
CCOC(=O)c1ccc(NC(=O)c2ccccc2)cc1	-5	-1	3	-3	-7	2
Cc1ccc(S(=O)(=O)N(C(=O)c2ccncc2)c2ccc(OC(=O)c3ccncc3)c3ccccc23)c(C)c1	1	3	-25	nt	60*	5
CC1CCCN(CC(O)COc2ccc(Cl)cc2)C1 (stereo unspecified)	-1	1	2	-7	1	-3
C#CCOc1ccc(/C=C2/C(=O)N(c3cccc(C(=O)O)c3)N=C2C)cc1OC	7	2	43	34	58*	35
SMILES	STEP inh	LMPTP block	DNMT1 block	Casp6 inh	Scp-1 inhibitor	SUMO1 PPI mod
CCCCNC(=O)CN1C(=O)C(CC)Oc2ccc(Cl)cc21 (stereo unspecified)	-1	0	0	nt	-2	-1
CCN(CC)c1ccc(NC(=O)CCCCC(=O)Nc2ccc(N(CC)CC)cc2)cc1	4	0	0	-1	-8	7
CCCC(C)NC(=O)c1c2c(nc3ccccc13)CCC2 (stereo unspecified)	0	-1	29	8	21	12
CN(C)CC(=O)N[C@H]1CC[C@@H](CC(=O)NCCN2CCCCC2)O[C@@H]1CO	nt	nt	nt	-1	nt	nt
O=C1NN(c2ccccc2)C(=O)/C1=C\c1coc2ccc(O)cc2c1=O	1	4	3	39*	13	2
CC(=O)c1ccc(OCc2cn(CC(=O)c3ccc(O)cc3)nn2)c(C)c1	0	0	40	8	nt	0
Nc1ccc(OCCCc2c(N)nc(N)nc2N)cc1	3	87*	29	nt	-11	31
COc1ccc(S(=O)(=O)N2CCOCC2)cc1C(=O)NCC(c1ccccc1)c1ccccc1	2	1	-3	50*	-6	2
CC(=O)N1CCc2cc(Br)cc(S(=O)(=O)N3CCC(C(=O)O)CC3)c21	13	1	12	39*	35	9
CCOC(=O)C1=C(C)c2ccccc2N(C(=O)OC)C1(C)C(=O)OCC (stereo unspecified)	2	1	12	-1	98*	3
Clc1ccc(-c2cnc3n2CCCCC3)cc1	0	0	1	-3	3	43*
Cc1noc(C)c1S(=O)(=O)Nc1ccc2c(c1)C(=O)N([C@H](C)CO)C[C@@H](C)[C@H](CN(C)C(=O)NC1CCCCC1)O2	nt	nt	nt	1	nt	nt
Cc1nnc(SCc2nc(N)nc(Nc3ccccc3)n2)s1	-3	-1	6	nt	-2	-2
Cc1ccc(S(=O)(=O)N(C)C)cc1NC(=S)NC1CCCC(C)C1C (stereo unspecified)	0	-1	-3	nt	3	-2
Cc1cc(N2CCN(C)CC2)nc(-c2ccccc2O)n1	0	0	0	-2	-11	5
CC(C)CNc1cccc2c1S(=O)(=O)N(Cc1ccc(F)cc1)[C@@H](C)[C@H](c1ccccc1)O2	nt	nt	nt	0	nt	nt
COCCN(C(=S)Nc1c(C)cccc1C)C(C)c1cccnc1 (stereo unspecified)	-4	-1	2	-2	-10	1
Cc1nnc(SCC(=O)c2ccc(S(=O)(=O)N3CCOCC3)cc2)n1-c1ccccc1	4	-1	4	nt	-7	0
CC(/C=C/c1ccccc1)=N/NC(=O)CNC(=O)c1ccc2c(c1)OCO2	-21	7	6	nt	4	-5
CCC1(c2ccc(F)cc2)NC(=O)N(CC(=O)Nc2ccc(-c3nc4ccc(C)cc4s3)cc2)C1=O (stereo unspecified)	0	1	-8	nt	-30	1
COc1ccc(-c2cc3c(=O)n(CC(=O)NCCCN4CCC(Cc5ccccc5)CC4)ncn3n2)cc1	2	3	4	-2	0	-7
O=c1[nH]c2ccc(F)cc2[nH]c1=O	-2	-1	-4	42*	-13	0
COC(=O)c1ccc2c(c1)C(C)(C)C(/C=C/c1ccc(OC)c(OC)c1OC)=[N+]2C	-6	-2	-1	nt	96*	0
COc1ccc(OC)c(N/C(=N/c2nc(C)cc(C)n2)NC(C)=O)c1	4	0	0	53*	3	1

From PubChem
